EBI2 block = antagonists of human EBI2 receptor | 0.81% of 360,000 active | EBI2 beta-arrestin recruitment, luminescence, 7a,25-OHC stimulated | P32249 | inhibition, % at 5 µM; in the data active means inhibition above about 38%;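 further: enzyme fragment complementation signal reports receptor beta-arrestin coupling in cells; 0% = agonist plus DMSO wells and 100% = wells without agonist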
CCR6 antag = CCR6 (human) receptor antagonism; P51684; CHO-K1 CCR6 PathHunter beta-arrestin, luminescence, CCL20-stimulated; AID 493098; 0.49% of 340,000 active; inhibition, % at 20 µM;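 active means compounds whose inhibition of the agonist-driven luminescence signal at 20 µM reaches about 50%, limit read from the data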;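 further: cells stimulated with CCL20 at 14 nM final; plate controls were DMSO with CCL20 for no effect and DMSO without agonist for full effect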
HTR2A ag = agonists of mouse serotonin 5-HT2A receptor (HTR2A); CHO-K1 mHTR2A beta-arrestin complementation, luminescence; percent of 30 µM serotonin response; P35363; activation, % at 7.6 µM; 0.66% of 360,000 active;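 active means activation above a run cutoff, the mean activation of all tested compounds plus 3 SD, cut at about 14% in these data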;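 further: 0% = plate median of compound wells and 100% = 30 µM serotonin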
Target sequence (P35363 whole entry, looked up): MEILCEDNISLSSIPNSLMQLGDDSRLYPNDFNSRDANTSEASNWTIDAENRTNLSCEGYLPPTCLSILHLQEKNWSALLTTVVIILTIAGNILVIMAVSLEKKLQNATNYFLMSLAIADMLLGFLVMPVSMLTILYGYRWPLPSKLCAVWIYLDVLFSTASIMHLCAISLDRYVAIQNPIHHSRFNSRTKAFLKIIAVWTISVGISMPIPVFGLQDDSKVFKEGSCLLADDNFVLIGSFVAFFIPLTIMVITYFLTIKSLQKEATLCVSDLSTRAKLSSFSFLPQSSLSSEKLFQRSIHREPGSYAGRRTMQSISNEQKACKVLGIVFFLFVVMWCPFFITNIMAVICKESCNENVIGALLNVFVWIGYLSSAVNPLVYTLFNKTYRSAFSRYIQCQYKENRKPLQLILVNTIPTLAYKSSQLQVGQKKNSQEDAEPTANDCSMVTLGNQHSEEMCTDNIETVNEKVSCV
APJ antagonist = antagonists of human APJ apelin receptor. CHO-K1 APJ beta-arrestin complementation, luminescence. 0.32% of 330,000 active. AID 2521. inhibition, % at 20 µM;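 active means inhibition above about 40% at 20 µM, limit read from the data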;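 further: cells challenged with 10 nM apelin-13 agonist together with compound; plate controls were apelin-13 plus DMSO wells for no effect and DMSO wells lacking apelin-13 for full effect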
APJ agonist = APJ receptor agonism | P35414 | CHO-K1 APJ PathHunter beta-arrestin, luminescence; 0% DMSO wells, 100% apelin | activation, % at 20 µM | 0.11% of 330,000 active;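 active means activation more than six SD over the plate average, tested at 20 µM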;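 further: 0% = DMSO alone and 100% = apelin-13 at 10 nM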
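Assay system: engineered CHO-K1 APJ arrestin reporter cells; Amount: 1000 CHO-K1 reporter cells seeded per well; Dosing: one dose, 20 µM compound, 1% DMSO; Times: compound stimulation 90 min at 25 °C, detection 60 min; Measured by: luminescent beta-gal fragment complementation, chemiluminescent substrate; Read-out: APJ–arrestin association signal; Controls: DMSO vs Apelin-13 10 nM.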
CXCR6 inh = inhibitors of human CXCR6 receptor. O00574. CHO-K1 PathHunter CXCR6 beta-arrestin, luminescence. inhibition, % at 20 µM. 0.36% of 360,000 active. AID 602244; in the data active means inhibition above about 34%, passing the limit was not always enough;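 further: antagonist mode with CXCL16 agonist at 10 nM final; 0% = 10 nM CXCL16 with DMSO and 100% = unstimulated wells without agonist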
APJ ag conf = confirmation of human APJ apelin receptor agonists | shares compounds with APJ agonist | CHO-K1 APJ PathHunter beta-arrestin, luminescence | activation, % at 20 µM | 10% of 310 active;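 active means activation above 40%, taking the highest of four retests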;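 further: plate controls were DMSO wells for no effect and apelin-13 at 10 nM for full effect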
* marks the source's active call; other numbers are inactive results. Hits are enriched below; roughly 2.1% of the tested compounds scored in any of these assays.

`CCOC(=O)C1=C(Cn2cnc3ccccc32)NC(=O)NC1c1cc(C)ccc1C` (stereo unspecified) gave EBI2 block -42, CCR6 antag 13, HTR2A ag 59*, APJ antagonist 31, APJ agonist 62*, CXCR6 inh 9 and APJ ag conf 59*.
O=C(Cn1ncc2c([nH]c3ccccc32)c1=O)Nc1ccc(CN2CCCCC2)cc1 was read as EBI2 block -9, CCR6 antag 5, HTR2A ag -4, APJ antagonist -13, APJ agonist 91*, CXCR6 inh -7 and APJ ag conf 0.
Screening COc1cc(/C=C/C(=O)NCCn2c(C)cc3ccccc32)cc(OC)c1OC returned EBI2 block 9, CCR6 antag 7, HTR2A ag -3, APJ antagonist -3, APJ agonist -1 and CXCR6 inh 0.
For Cc1cccc(C(=O)O/N=C(\N)Cc2cccc3ccccc23)c1 the results were EBI2 block -12, CCR6 antag -24, HTR2A ag -7, APJ antagonist -143, APJ agonist 42*, CXCR6 inh -17 and APJ ag conf 33.
`CC1CCN(S(=O)(=O)c2ccc3nc(N4CCN(c5ccccc5)CC4)ccc3c2)CC1` gave CCR6 antag -12, APJ antagonist -2, APJ agonist 53* and APJ ag conf 11.
For O=C(N/N=C(\c1ccccc1)c1cccnc1)c1ccc(O)cc1 the results were EBI2 block -6, CCR6 antag 12, HTR2A ag 7, APJ antagonist 1, APJ agonist -3 and CXCR6 inh 1.
CC1CCN(C(=O)C2CCN(CCCc3ccccc3)CC2)CC1 was read as APJ antagonist 8 and APJ agonist -2.
For Clc1ccc(CN2CCc3c([nH]c4ccccc34)C2)cc1Cl the results were EBI2 block 16, CCR6 antag 14, HTR2A ag 3, APJ antagonist -14, APJ agonist 85*, CXCR6 inh -3 and APJ ag conf 3.
`O=C1NC[C@H](CCCCN2CCN(CCC3CCCCC3)C(=O)C2=O)N(CCc2ccccc2)C1=O` gave EBI2 block -6, HTR2A ag -3 and CXCR6 inh -2.
O=C(/C=C/c1cn(-c2ccccc2)nc1-c1cccnc1)N1CCCC1 was read as EBI2 block -38, CCR6 antag -22, HTR2A ag 5 and CXCR6 inh 12.
`COc1ccc(OC)c2sc(N(CCCN(C)C)C(=O)c3ccc(S(=O)(=O)N4CCc5ccccc5C4)cc3)nc12` gave APJ antagonist -59, APJ agonist 45* and APJ ag conf 22.
Cc1ccc(-n2ncc3c(N4CCN(c5ccccc5)CC4)ncnc32)c(C)c1 was read as EBI2 block -19, CCR6 antag -13, HTR2A ag 4, APJ antagonist -29, APJ agonist 17*, CXCR6 inh -5 and APJ ag conf 40*.
Screening CC(C)C[C@@H](C(=O)NC1CCN(Cc2ccccc2)CC1)N1C(=O)N2CCc3c([nH]c4ccccc34)[C@@]2(C)C1=O returned EBI2 block 14, CCR6 antag 21, HTR2A ag -7, APJ antagonist 16, APJ agonist 24*, CXCR6 inh 9 and APJ ag conf 25.
